This sample holds only a part of the variants without activity.
B1: tRNA (parent)
chain: GUUCCGUUGGCGUAAUGGUAACGCGUCUCCCUCCUAAGGAGAAGACUGCGGGUUCGAGUCCCGUACGGAACG

Variants of: B1
Experiment: yeast fitness relative to wild type (ratio to wild type); higher = fitter; tRNA-Arg(CCU), competitive growth, 37 C, YPD
Summary of the method: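 Amplicons of the tRNA-Arg(CCU) gene were sequenced, 100-nucleotide paired-end, from the start population and from each end population of a pooled yeast competition. The competition, in six parallel replicates, lasted 24 hours in YPD at 37°C. Fitness relative to wild type was calculated from changes in genotype frequencies. Genotypes had to have ≥ 100 starting reads, and estimates < 0.5 were set to 0.5.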

Variant | yeast fitness
A36U G48U C66A | ≤ 0.5
A36G A65G A70G | 0.639
A36U A40U A57U G63A | ≤ 0.5
G38A A42C U54C A69C | ≤ 0.5
A36G A42G | 0.797
A36C A40U | 0.604
A36C A37U A65C | 0.534
A36C G39A A57U | ≤ 0.5
C34G G51C | 0.609
C34G G51A | 0.94
U35G A42G G56C | 0.59
C34G C66A | 0.543
A36G U47A | 0.789
A37C A43C A45C | ≤ 0.5
A37C A43C C62U | 0.882
U35C A37G C60U | ≤ 0.5
A37G C46U U59G | 0.508
A36C G48C | ≤ 0.5
C34U C46G C62U | 0.549
G38C G50A G52A C55U | ≤ 0.5
U35G C66U | 0.681
A36G A42G C49G | ≤ 0.5
A36G A37U | 0.718
A36G A37G | 0.816

Variant | yeast fitness
U35G A40G C49G | ≤ 0.5
G38C U54C | 0.82
U35C C49A | 0.735
U35C C49U | 0.755
G38C C60U G63C A65G | ≤ 0.5
U35C G44A G48C C55G A69U | ≤ 0.5
U35A A69C A70C | 0.535
A36C A70U | 0.703
C34U G41C C60U | ≤ 0.5
C34U G41C C60A | ≤ 0.5
C34G G63A A70C | ≤ 0.5
A37G A40C A43C G67U | ≤ 0.5
A37G U53C G67A | ≤ 0.5
U35G C46U C62U | 0.579
A36U G38A A65C | 0.518
G38A A43U G56A | 0.596
C34G G41C C49U | 0.684
A36U A42U | 0.71
C34U G58C | 0.757
A36U G48C C66U | ≤ 0.5
A37C A40C G41C | 0.579
U35A G44C | 0.71
A36C G52C C66U | 0.54
A37C A42C C66U | 0.712

Variant | yeast fitness
A36C U47A G48C U54G A65C | 0.6
C34G G51A C66U | 0.649
C34U G41C A69G | ≤ 0.5
U35C G41A A45U | 0.664
A36U A43C C49A C55G | ≤ 0.5
A36G U54C C61U C66U | ≤ 0.5
A37G A42U | 0.787
U35A U47C C61G | ≤ 0.5
A36U G44C A45U C62U G68A | 0.789
A36C U54A | ≤ 0.5
A36C U54C | ≤ 0.5
G38A C62U A70U | 0.577
G38C A45G | 0.641
G38A A40U G50C C60G A70G | 0.526
A37C U53C U64A | 0.679
C34U G38C C55A | ≤ 0.5
A36U A42C A43G U64C A70C | 0.559
A36U A37G G50C | ≤ 0.5
A36C C55U | 0.675
A37C A42U | 0.809
C34G U54A | 0.563
A36G A43G A57C A65U | ≤ 0.5
A37U A65C | 0.739
A37U C55G G68C | ≤ 0.5

Variant | yeast fitness
A37C G63C C66U | ≤ 0.5
A37G U53C A57C | ≤ 0.5
A36G G50A | 0.898
G38C G39C C46U A69U | ≤ 0.5
A36G A37C A45C C46G | 0.554
G38A G58C A70U | 0.748
A37U C49U C61G | ≤ 0.5
A37U A45U U47C C62G | ≤ 0.5
A36G G56A A69U | 0.718
A36C G63A | 0.704
U35A A37U U47A C62U | ≤ 0.5
A37U A42G A45U G67C | ≤ 0.5
A37C G52C C66G | ≤ 0.5
A36U G44C | 0.629
U35A U53C | ≤ 0.5
U35A C62U | 0.732
G38C U64C | 0.803
U35A A42U A43U | ≤ 0.5
U35C G41C | 0.718
U35A A43G U64C | ≤ 0.5
A37G C46A | 0.774
U35C C61G A69G | ≤ 0.5
A37U U64A | 0.642
U35C A37U A42G G51A | ≤ 0.5

Variant | yeast fitness
A37G A42C A70C | 0.729
G38C A43U A45G | ≤ 0.5
U35A A36U C61U | ≤ 0.5
U35A C55U A65G | ≤ 0.5
A37G G58C | 0.719
A37G G58A | 0.976
A37C C55G G63A | ≤ 0.5
A36C A43C C66A | 0.731
A36G A45U C49U | 0.882
A36C C66A | ≤ 0.5
A36C G48C U54G | ≤ 0.5
A36G A45C C61U | 0.76
A36U A45G G67A | ≤ 0.5
A37C U47A | 0.674
A36G G48A | 0.991
U35A C49U U64A | ≤ 0.5
G38A A69C | 0.847
G38C A69U A70U | ≤ 0.5
G38A | 1.02
G38U | 1.01
G38C | 0.806
A37G G44C A57U G68C | 0.512
U35A A42G A43C | 0.581
C34U A69C | 0.774

Variant | yeast fitness
U35G A65C | 0.639
A37G A45G | 0.707
A37C C49U | 0.848
A36U A45C G63C | 0.614
A37U G63C A69C | ≤ 0.5
A37U A45U C62G | ≤ 0.5
A36C A45C G48A A65C | ≤ 0.5
G38A G58A | 1.06
A36G A37U G67A | ≤ 0.5
C34G U53C C55G | ≤ 0.5
A37C G56C | 0.6
A36G A37U C55G | 0.69
G38A G58C C66U | 0.588
A36G A65U | 0.991
G38C A70C | 0.738
A36U C46G C62A | ≤ 0.5
U35A G52C | ≤ 0.5
A37U A70U | 0.655
A36C G41A | 0.587
A37U U53G G56A A70C | ≤ 0.5
C34U G48A C55U | 0.638
A37U U59C | 0.721
C34G G41A A45G A57G C60G C62U | ≤ 0.5
A37C C60G G67A | ≤ 0.5

Variant | yeast fitness
U35A G58C | 0.634
C34U A40U A57U | ≤ 0.5
C34U G56A A70G | ≤ 0.5
G38A A57U | 0.772
A37C A42C C55U | 0.597
U35G A45C | 0.617
U35C G50A G67A | ≤ 0.5
A36C G38C A45G G50C | ≤ 0.5
A36G C46G | 1.08
C34G G41C C49U C62A A69C | ≤ 0.5
C34G G52A C62U | 0.6
U35A A37G A43C U54C | ≤ 0.5
G38U G48A A70U | 0.652
G38C G48C G63C | 0.574
A36C G41A U53C A70C | 0.526
U35C | 0.817
U35A | 0.715
U35G | 0.676
G38A A40G C49U C66A | ≤ 0.5
U35C A40U A42G U47C | 0.601
A37U C49U G58A | 0.57
A36U C55U G56A | 0.864
A37C A45C | 0.758

From the RNAGym collection of RNA variant scans (doi:10.1126/science.aae0568)
